Compound activity deposited in PubChem by several laboratories.
CSC inhib = blocks cancer stem cells. cancer stem cell-like cells viability, luminescence. inhibition, % at 7.5 µM. 1.1% of 300,000 active; in the data active = inhibition above about 75%; inconclusive = no clear call, values can overlap the other calls; tested in HMLE shEcad cells
Calb FLC = affects C. albicans growth with fluconazole; C. albicans CaCi-2 (fluconazole-resistant clinical isolate) + fluconazole, Alamar Blue growth, 48 h; growth inhibition, % (no concentration beside the values); 0.57% of 300,000 active;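 active = growth inhibition above about 58% in most replicates, limit read from the data, passing the limit was not always enough; inconclusive = exactly half the replicates above a set limit; inactive = most replicates below a set limit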;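 also: all wells also contain fluconazole at 8 µg/ml as a sub-toxic cotreatment; 0% = median of DMSO wells and 100% = median of geldanamycin control wells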
Bfl-1 A1 inh = inhibitors of the anti-apoptotic protein A1, read as caspase activation | MEF A1-2A-BIM cells, Caspase-Glo 3/7 luminescence, 3 h; percent of clofoctol response, vehicle zero | caspase activation, % (no concentration beside the values) | 0.066% of 330,000 active | AID 2462;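 active = over half of replicate activation scores above 10%, or exactly half above 10 with the replicate mean above 10; inconclusive = replicate mean below 10 yet half the replicates above 10; inactive = over half of replicates below 10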
T cruzi repl = T. cruzi replication inhibition. T. cruzi beta-gal in NIH3T3, luminescence, 90 h. inhibition, % (test concentration not listed). 1.4% of 300,000 active;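 active = mean inhibition across valid replicates above about 55%, limit read from the data; inconclusive = mean below that limit but half or more replicates reach it; inactive = mean below it, under half of replicates reach it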;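 also: signal also drops with host cell toxicity which is not excluded here; 0% = plate median of DMSO wells and 100% = zero luminescence signal; higher percent means less beta-gal luminescence so fewer parasites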
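assay system = mouse NIH/3T3 fibroblasts infected with β-gal-expressing T. cruzi Tulahuen C4 | input = 5,000 NIH/3T3 host cells per well | buffer or medium = DMEM plus 2% FBS | timing = 3 h host attachment, then at least 90 h co-culture | measured by = GalScreen luminescence, 60 min | evaluation = luminescence reflecting intracellular parasite burden, expressed as percent inhibition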
Beta apoptosis = blocks beta cell apoptosis. INS-1E cytokine-induced death, ATP luminescence, 48 h; percent of positive-control rescue, neutral wells zero. protection from apoptosis, % (no concentration beside the values). 0.8% of 300,000 active. AID 435005;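 active = Every replicate reaches about 75%, or at least half do and their mean reaches it too, limit read from the data; inconclusive = At least half of replicates reach the limit but their mean does not; inactive = Under half of replicates reach the limit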;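 also: 0% = cytokine-treated negative control wells and 100% = positive control rescue; higher means more ATP so stronger rescue from cytokine killing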
H9c2 TAG inh = reduces triacylglycerol accumulation in H9c2 cells. Nile Red lipid (TAG) fluorescence; cells loaded with 200 µM oleic acid. inhibition, % at 12.5 µM. 0.66% of 230,000 active;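 active = pattern-corrected inhibition of lipid staining of at least 50% with the nuclear-stain viability signal not falling by more than 50%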;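 also: 0% = DMSO wells and 100% = triacsin C control wells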
Active calls of the source: *; ? = inconclusive; . = no result shown. Hits are enriched below; roughly 3.1% of the tested compounds scored in any of these assays.

SMILES | CSC inhib | Calb FLC | Bfl-1 A1 inh | T cruzi repl | Beta apoptosis | H9c2 TAG inh
O=C(Cn1c(=O)oc2ccccc21)N1CCN(S(=O)(=O)c2ccccc2)CC1 | -10 | . | 1 | . | 0 | -14
CCOC(=O)N1C(=O)C2(CCCCC2)N(c2ccccc2Cl)C1=S | -12 | 100* | -2 | -15 | -4 | .
NC(=O)CSC1=N/C(=C\c2ccco2)C(=O)N1c1ccc(OC(F)F)cc1 | -2 | 18 | 0 | 7 | -2 | 6
O=C1C=C(Nc2ccc(O)cc2)C(=O)c2ccccc21 | 105* | -4 | -8 | -9 | 100* | 35
O=C(O)CN1C(=O)/C(=C\c2cc(Br)ccc2OCc2ccccc2F)SC1=S | 54 | -3 | 1 | 3 | -5 | .
CCN(CC)CCn1nc2c3c(cccc3c1=O)-c1ccccc1-2 | 105* | . | 0 | 58* | 113* | 112
CC(=O)Nc1ccc(NC(=O)C(C)OC(=O)c2c(NC(C)=O)sc(C)c2C)cc1 (stereo unspecified) | 12 | . | -2 | . | -4 | -24
C/C(=N\Nc1ccc(Cl)cc1)c1c(O)cc(C)oc1=O | 53 | 125* | 0 | 19 | -5 | .
COC(=O)c1cc(NC(=O)CC2SC(=Nc3ccccc3)N(CCc3c[nH]c4ccccc34)C2=O)cc(C(=O)OC)c1 (stereo unspecified) | 49 | -6 | 0 | 67* | 4 | 21
CN1CCc2nc(SCC(=O)Nc3ccc(OC(F)(F)F)cc3)c(C#N)c(-c3cccs3)c2C1 | 0 | -3 | 0 | 44 | -10 | .
Oc1ccc(-c2nccc(-c3ccc(Cl)cc3Cl)n2)cc1 | -16 | 31 | 0 | 79* | -1 | 14
Cn1c(N2CCOCC2)c(/C=N/O)c2ccccc21 | 3 | -40 | 1 | -27 | 4 | 9
C[C@H](CO)N1C[C@H](C)[C@@H](CN(C)CC2CCCCC2)Oc2ccc(NC(=O)Cn3cnnn3)cc2C1=O | . | . | 1 | . | 20 | -4
CCCOc1cccc(-c2nnc(NC(=O)c3ccco3)s2)c1 | 3 | 88* | 0 | -5 | -3 | .
OCCCCC#Cc1c(-c2ccsc2)sc2ccccc12 | 99* | 6 | 1 | 13 | -3 | -11
CC1CCCC(C)N1CCCNC(=O)Cn1ncc2c3ccccc3n(C)c2c1=O (stereo unspecified) | -16 | -8 | 1 | -1 | -7 | .
CC(=O)N/C(=C/C(C)C)c1ccccc1 | -5 | . | 0 | . | -8 | 1
O=[N+]([O-])c1c(NCCCO)cc(SCc2ccco2)c2nonc12 | 2 | -1 | 0 | 0 | -1 | .
CC[C@@H]1CC=C[C@H]2[C@H]1C(=O)N(Cc1ccccc1)[C@H]2c1cc(C)ccc1F | . | -12 | . | 34 | . | .
CCC(CC)NC(=O)Nc1cccc(C)c1C | 1 | -3 | 0 | -7 | -1 | .
Cc1nnc(C)c2c(C)n(-c3ccccc3)c(C)c12 | . | -2 | . | 22 | . | .
CCCc1cc(=O)n(-c2nc3ccccc3s2)[nH]1 | 140* | 12 | -1 | -6 | -2 | 2
O=C(COc1ccc2c(c1)OCO2)Nc1nncs1 | 2 | 5 | 0 | -11 | -4 | .
O=C(Nc1ncc(Cc2ccc(SC(F)F)cc2)s1)c1ccc(OC(F)F)cc1 | 75* | 2 | 0 | -6 | 16 | 20
COc1cc(C2c3cc4c(cc3OC(NNC(N)=O)C2C)OCO4)cc(OC)c1OC (stereo unspecified) | . | . | . | . | . | 46
SMILES | CSC inhib | Calb FLC | Bfl-1 A1 inh | T cruzi repl | Beta apoptosis | H9c2 TAG inh
O=C(Nc1ccc(Cn2cccn2)cc1)c1ccc(COc2cccc(Br)c2)cc1 | 99* | 0 | -4 | 14 | -2 | 20
CCCn1c(=O)c(C(=O)NNC(=O)c2ccc(Cl)cc2Cl)c(O)c2ccccc21 | 29 | . | 0 | 0 | -3 | .
Cc1ccc(CN2CCN(/N=C/c3ccc(Cl)c([N+](=O)[O-])c3)CC2)cc1 | -9 | 1 | 0 | 62* | . | 4
Cc1ccc(S(=O)(=O)Nc2ccc(O)c3ncccc23)cc1 | 29 | 99* | -1 | 44 | 49 | 21
CC1(c2cc([N+](=O)[O-])cc([N+](=O)[O-])c2)CC(C)(C)N(C(=O)c2ccccc2)c2ccccc21 (stereo unspecified) | 22 | 12 | 0 | 67* | 21 | 91*
O=C(c1ccc(Br)cc1)N1CCN(c2ccccn2)CC1 | . | . | . | . | . | 3
O=C(N/N=C1/CC2C=CCC12)c1cccs1 (stereo unspecified) | . | -4 | . | 7 | . | 12
O=C1CC(NS(=O)(=O)c2cccs2)CN1c1ccc(Cl)cc1 (stereo unspecified) | . | 5 | 2 | -12 | -3 | 3
Cc1cc(Oc2ccccc2)nc(-c2ccccc2O)n1 | 13 | 104* | 0 | 21 | 6 | .
COc1ccc(OC(F)(F)F)cc1CC1(C)C(=O)Nc2ccc(-c3ccsc3)cc21 (stereo unspecified) | . | . | . | . | . | -3
COc1ccccc1NS(=O)(=O)c1ccc(C)c(C(=O)NCC(c2cccs2)N2CCOCC2)c1 (stereo unspecified) | . | . | . | . | . | 4
O=C(Nc1ccc(F)c(Cl)c1)C1CCCC1 | -7 | -7 | 1 | 1 | -13 | 3
Cc1ccccc1C(=O)Nc1nnc(-c2ccc(F)cc2)o1 | 24 | 89* | 0 | 18 | 9 | 6
O=C(Oc1c(CN2CCOCC2)cc(Cl)c2cccnc12)c1ccccc1 | 12 | 118* | 0 | 38 | ? | 83
C#CCN(C[C@H]1[C@H](OC(=O)Nc2c(C)noc2C)[C@H](OC(=O)Nc2c(C)noc2C)C[C@H]2C(=O)N(c3ccccc3)C(=O)[C@@H]12)S(=O)(=O)c1ccc(C)cc1 | . | . | . | . | . | 0
Oc1cccc(-c2nc3c4c(ncn3n2)-c2ccccc2CC42CCCC2)c1 | 111* | 21 | 1 | 30 | -4 | .
O=c1[nH]ncc(N/N=C\c2cccnc2)c1Cl | -8 | 1 | 0 | 2 | -3 | 14
Cc1ccc(NC(=O)CN(C)C(=O)COc2cccc3ccc(C)nc23)cc1 | -12 | . | 1 | . | -1 | 21
COc1ccc(OC)c2sc(NC(=O)CCS(=O)(=O)c3ccccc3)nc12 | 109* | -2 | 0 | -61 | 25 | 14
COc1ccc(/C=C(/NC(=O)c2ccccc2)c2nc3ccc(Cl)cc3[nH]2)cc1OC | 8 | 70* | 0 | 6 | 5 | .
